Laboratory results: ChEMBL document CHEMBL1140994, “Ranking the selectivity of PubChem screening hits by activity-based protein profiling: MMP13 as a case study” (Bioorg Med Chem, 2009)
pIC50: −log10 of the molar value. The source made the active and inactive calls. The calls are words filed in the database; no cut-off is given here.

Experiments:
[1] = target: Matrix metalloproteinase-15 (Homo sapiens) (UniProt P51511); experiment: Inhibition of human recombinant MMP15 at 200 uM by HxBPyne probe-based competitive activity based protein profiling assay in presence of 5 uM HxBpane competitor
Outline: (§1)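 Recombinant enzyme at 0.5 μM final in mouse liver soluble proteome (1 mg protein/mL in PBS). HxBPyne probe cocktail 0.5 μM total final, with inhibitor 200 μM or DMSO. Preincubated 30 min on ice, then UV 365 nm for 1 h on ice. Rhodamine-azide click chemistry, 1 h RT in dark. SDS-PAGE with in-gel fluorescence; band intensity given as % of DMSO control.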

Collagenase 3 [2] = target: T1, Collagenase 3 (Homo sapiens, UniProt P45452); experiment: Inhibition of human recombinant MMP13 by fluorogenic substrate assay
[3] = target: T2, A disintegrin and metalloproteinase with thrombospondin motifs 5 (Homo sapiens) (UniProt Q9UNA0); experiment: Inhibition of human recombinant ADAMTS5 at 200 uM by HxBPyne probe-based competitive activity based protein profiling assay in presence of 5 uM HxBpane competitor; outline: as §1
T2 sequence (whole entry): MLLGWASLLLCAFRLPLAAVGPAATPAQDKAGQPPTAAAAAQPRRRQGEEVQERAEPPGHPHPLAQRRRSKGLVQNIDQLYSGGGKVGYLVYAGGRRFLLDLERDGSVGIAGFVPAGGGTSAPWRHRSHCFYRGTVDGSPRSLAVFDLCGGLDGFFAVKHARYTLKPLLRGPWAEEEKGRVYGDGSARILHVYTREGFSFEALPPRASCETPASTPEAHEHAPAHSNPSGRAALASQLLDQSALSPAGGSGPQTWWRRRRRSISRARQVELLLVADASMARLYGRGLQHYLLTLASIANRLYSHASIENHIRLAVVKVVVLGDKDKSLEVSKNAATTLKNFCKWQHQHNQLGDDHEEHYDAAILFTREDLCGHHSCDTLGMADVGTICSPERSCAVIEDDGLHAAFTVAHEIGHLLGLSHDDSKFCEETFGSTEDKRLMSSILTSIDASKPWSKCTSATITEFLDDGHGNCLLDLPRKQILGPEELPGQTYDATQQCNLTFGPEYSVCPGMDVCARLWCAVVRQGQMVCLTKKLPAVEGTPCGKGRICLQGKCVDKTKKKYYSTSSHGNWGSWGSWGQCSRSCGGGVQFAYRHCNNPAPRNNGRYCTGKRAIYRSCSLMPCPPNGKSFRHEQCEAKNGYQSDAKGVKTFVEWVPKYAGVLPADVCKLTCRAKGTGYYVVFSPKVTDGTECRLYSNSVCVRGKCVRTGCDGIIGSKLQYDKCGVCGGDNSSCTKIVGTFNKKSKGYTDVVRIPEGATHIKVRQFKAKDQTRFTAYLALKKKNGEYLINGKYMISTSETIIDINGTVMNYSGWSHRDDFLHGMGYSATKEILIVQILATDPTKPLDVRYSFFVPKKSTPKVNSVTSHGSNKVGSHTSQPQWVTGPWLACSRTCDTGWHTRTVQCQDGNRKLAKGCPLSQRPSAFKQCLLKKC

[4] = target: Stromelysin-2 (Homo sapiens) (UniProt P09238); experiment: Inhibition of human recombinant MMP10 at 200 uM by HxBPyne probe-based competitive activity based protein profiling assay in presence of 5 uM HxBpane competitor; outline: as §1
[5] = target: T3, Stromelysin-3 (Homo sapiens) (UniProt P24347); experiment: Inhibition of human recombinant MMP11 at 200 uM by HxBPyne probe-based competitive activity based protein profiling assay in presence of 5 uM HxBpane competitor; outline: as §1
T3 sequence (whole entry): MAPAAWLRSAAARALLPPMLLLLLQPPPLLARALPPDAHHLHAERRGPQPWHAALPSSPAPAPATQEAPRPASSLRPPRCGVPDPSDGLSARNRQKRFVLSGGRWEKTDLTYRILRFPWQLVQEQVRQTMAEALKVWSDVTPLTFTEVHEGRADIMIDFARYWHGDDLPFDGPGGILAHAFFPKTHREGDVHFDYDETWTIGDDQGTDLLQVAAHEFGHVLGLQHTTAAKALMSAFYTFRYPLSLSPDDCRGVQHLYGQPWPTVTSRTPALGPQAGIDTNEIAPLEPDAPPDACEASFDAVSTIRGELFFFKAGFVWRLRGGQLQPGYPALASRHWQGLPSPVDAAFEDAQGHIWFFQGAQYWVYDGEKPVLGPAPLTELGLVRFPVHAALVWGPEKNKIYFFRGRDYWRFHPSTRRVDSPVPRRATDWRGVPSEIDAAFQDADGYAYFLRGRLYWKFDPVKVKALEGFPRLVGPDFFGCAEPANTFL

[6] = target: Matrix metalloproteinase-14 (Homo sapiens) (UniProt P50281); experiment: Inhibition of human recombinant MMP14 at 200 uM by HxBPyne probe-based competitive activity based protein profiling assay in presence of 5 uM HxBpane competitor; outline: as §1
Neutrophil collagenase [7] = target: T4, Neutrophil collagenase (Homo sapiens, UniProt P22894); experiment: Inhibition of human recombinant MMP8 at 200 uM by HxBPyne probe-based competitive activity based protein profiling assay in presence of 5 uM HxBpane competitor; outline: as §1
Target sequence in this assay (P22894 101-467 limits assumed): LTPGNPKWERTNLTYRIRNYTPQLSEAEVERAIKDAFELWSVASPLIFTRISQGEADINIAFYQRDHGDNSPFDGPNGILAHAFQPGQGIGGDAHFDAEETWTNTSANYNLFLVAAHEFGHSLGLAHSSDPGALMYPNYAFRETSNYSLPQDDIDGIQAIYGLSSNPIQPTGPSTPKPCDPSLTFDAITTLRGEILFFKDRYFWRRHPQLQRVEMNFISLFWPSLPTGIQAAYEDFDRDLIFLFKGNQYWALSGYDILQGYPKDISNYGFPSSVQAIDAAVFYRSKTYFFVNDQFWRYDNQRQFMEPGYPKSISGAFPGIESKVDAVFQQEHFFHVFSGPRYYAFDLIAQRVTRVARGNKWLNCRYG

[8] = target: 72 kDa type IV collagenase (Homo sapiens) (UniProt P08253); experiment: Inhibition of human recombinant MMP2 at 200 uM by HxBPyne probe-based competitive activity based protein profiling assay in presence of 5 uM HxBpane competitor; outline: as §1
[9] = target: Macrophage metalloelastase (Homo sapiens) (UniProt P39900); experiment: Inhibition of human recombinant MMP12 at 200 uM by HxBPyne probe-based competitive activity based protein profiling assay in presence of 5 uM HxBpane competitor; outline: as §1
Collagenase 3 [10] = target: T1, Collagenase 3; experiment: Inhibition of human recombinant MMP13 by HxBPyne probe-based competitive activity based protein profiling assay
[11] = target: Matrix metalloproteinase-24 (Homo sapiens) (UniProt Q9Y5R2); experiment: Inhibition of human recombinant MMP24 at 200 uM by HxBPyne probe-based competitive activity based protein profiling assay in presence of 5 uM HxBpane competitor; outline: as §1
[12] = target: Matrix metalloproteinase-16 (Homo sapiens) (UniProt P51512); experiment: Inhibition of human recombinant MMP16 at 200 uM by HxBPyne probe-based competitive activity based protein profiling assay in presence of 5 uM HxBpane competitor; outline: as §1
Neutrophil collagenase [13] = target: T4, Neutrophil collagenase; experiment: Inhibition of human recombinant MMP8 by fluorogenic substrate assay
Outline: (§2)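 Enzyme (MMP8 6 nM, MMP9 2 nM, MMP13 1.5 nM final) preincubated with inhibitor 30 min in 50 mM HEPES pH 7.5, 10 mM CaCl2, 0.05% Brij-35, at RT. Mca-PLGL-Dpa-AR-NH2 added at 5 μM; fluorescence (ex 328/em 393 nm) read each minute for 10 min. Initial rates by linear least squares; IC50 from variable-slope sigmoidal fit. Triplicate; mean with 95% CI.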
Target sequence in this assay (P22894 whole entry): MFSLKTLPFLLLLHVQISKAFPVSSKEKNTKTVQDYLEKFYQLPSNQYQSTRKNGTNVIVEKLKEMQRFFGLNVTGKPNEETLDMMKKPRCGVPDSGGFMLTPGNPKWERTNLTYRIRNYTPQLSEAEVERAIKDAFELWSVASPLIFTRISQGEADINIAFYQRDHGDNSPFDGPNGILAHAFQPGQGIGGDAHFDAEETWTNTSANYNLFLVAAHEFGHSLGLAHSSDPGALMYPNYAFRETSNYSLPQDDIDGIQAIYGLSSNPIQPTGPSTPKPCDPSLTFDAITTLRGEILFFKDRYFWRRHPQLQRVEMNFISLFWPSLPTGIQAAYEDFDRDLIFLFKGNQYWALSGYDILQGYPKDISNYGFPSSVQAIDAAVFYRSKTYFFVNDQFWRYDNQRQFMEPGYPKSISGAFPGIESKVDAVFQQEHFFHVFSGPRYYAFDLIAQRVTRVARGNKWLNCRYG

[14] = target: T5, Matrix metalloproteinase-9 (Homo sapiens, UniProt P14780); experiment: Inhibition of human recombinant MMP9 by fluorogenic substrate assay; outline: as §2
[15] = target: Stromelysin-1 (Homo sapiens) (UniProt P08254); experiment: Inhibition of human recombinant MMP3 at 200 uM by HxBPyne probe-based competitive activity based protein profiling assay in presence of 5 uM HxBpane competitor; outline: as §1
[16] = target: T5, Matrix metalloproteinase-9; experiment: Inhibition of human recombinant MMP9 at 200 uM by HxBP-Rh probe-based competitive activity based protein profiling assay in presence of 200 uM HxBP-alkyne
Outline: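 Enzyme 0.5 μM final, in PBS (ADAMTS4, neprilysin) or in 1 mg/mL mouse liver soluble proteome (MMP9). HxBP-Rh probe 0.5 μM final with 200 μM inhibitor or DMSO. Preincubated 30 min on ice, UV 365 nm 1 h on ice. Deglycosylated with PNGase F, then SDS-PAGE with fluorescence scanning. Activity given relative to DMSO control.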

[17] = target: T6, Disintegrin and metalloproteinase domain-containing protein 8 (Homo sapiens) (UniProt P78325); experiment: Inhibition of human recombinant ADAM8 at 200 uM by HxBPyne probe-based competitive activity based protein profiling assay in presence of 5 uM HxBpane competitor; outline: as §1
T6 sequence (whole entry): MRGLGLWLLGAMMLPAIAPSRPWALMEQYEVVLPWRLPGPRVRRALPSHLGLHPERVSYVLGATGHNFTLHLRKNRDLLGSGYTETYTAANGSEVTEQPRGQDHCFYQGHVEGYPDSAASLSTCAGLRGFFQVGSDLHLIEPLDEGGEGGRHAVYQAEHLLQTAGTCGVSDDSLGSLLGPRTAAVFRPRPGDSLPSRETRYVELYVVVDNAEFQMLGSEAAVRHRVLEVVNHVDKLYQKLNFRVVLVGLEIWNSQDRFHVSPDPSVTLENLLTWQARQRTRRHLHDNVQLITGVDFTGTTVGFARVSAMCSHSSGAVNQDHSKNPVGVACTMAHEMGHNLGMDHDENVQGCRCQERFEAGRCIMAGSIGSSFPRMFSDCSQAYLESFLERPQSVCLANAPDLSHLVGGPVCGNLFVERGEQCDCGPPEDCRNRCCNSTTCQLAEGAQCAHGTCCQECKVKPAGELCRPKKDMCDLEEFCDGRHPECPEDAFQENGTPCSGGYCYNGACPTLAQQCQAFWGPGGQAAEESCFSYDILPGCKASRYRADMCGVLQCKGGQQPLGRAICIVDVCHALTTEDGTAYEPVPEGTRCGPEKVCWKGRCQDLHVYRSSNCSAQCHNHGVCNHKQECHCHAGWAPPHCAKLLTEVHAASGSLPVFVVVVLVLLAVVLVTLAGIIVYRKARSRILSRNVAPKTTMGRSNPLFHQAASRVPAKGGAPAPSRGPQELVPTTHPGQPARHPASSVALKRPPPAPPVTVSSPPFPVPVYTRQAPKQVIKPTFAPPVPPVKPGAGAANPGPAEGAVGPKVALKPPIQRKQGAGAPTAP

T5 sequence (P14780 whole entry): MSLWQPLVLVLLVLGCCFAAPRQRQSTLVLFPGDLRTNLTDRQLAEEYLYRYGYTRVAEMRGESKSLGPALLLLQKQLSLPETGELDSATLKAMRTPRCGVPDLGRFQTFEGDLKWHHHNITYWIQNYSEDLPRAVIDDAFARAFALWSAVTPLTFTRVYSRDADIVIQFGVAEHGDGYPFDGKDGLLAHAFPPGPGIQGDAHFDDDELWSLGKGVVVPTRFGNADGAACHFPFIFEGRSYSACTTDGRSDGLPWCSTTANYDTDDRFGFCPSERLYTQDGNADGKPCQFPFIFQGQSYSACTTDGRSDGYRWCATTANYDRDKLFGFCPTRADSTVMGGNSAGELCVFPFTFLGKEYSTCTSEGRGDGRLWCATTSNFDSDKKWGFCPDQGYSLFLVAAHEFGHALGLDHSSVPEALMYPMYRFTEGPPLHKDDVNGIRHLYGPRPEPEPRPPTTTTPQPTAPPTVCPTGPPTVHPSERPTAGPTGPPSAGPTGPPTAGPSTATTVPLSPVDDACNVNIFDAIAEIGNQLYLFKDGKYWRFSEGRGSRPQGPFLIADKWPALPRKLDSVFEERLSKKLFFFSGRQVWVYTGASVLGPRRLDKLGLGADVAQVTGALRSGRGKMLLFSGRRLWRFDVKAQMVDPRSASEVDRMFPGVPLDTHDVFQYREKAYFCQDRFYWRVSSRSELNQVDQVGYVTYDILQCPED
Sequence of Macrophage metalloelastase (Homo sapiens) (P39900 106-470 limits assumed): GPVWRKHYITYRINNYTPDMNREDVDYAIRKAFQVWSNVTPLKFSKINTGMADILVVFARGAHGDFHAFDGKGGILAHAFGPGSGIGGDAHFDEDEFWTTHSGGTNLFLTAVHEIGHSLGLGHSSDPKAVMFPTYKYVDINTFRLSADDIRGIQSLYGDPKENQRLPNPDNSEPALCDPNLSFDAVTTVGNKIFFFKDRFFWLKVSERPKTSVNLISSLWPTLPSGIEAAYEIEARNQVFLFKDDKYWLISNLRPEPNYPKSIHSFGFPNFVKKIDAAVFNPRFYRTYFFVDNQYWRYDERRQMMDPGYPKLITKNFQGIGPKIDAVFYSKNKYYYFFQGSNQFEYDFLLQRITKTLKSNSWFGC
Sequence of 72 kDa type IV collagenase (Homo sapiens) (P08253 110-660 limits assumed): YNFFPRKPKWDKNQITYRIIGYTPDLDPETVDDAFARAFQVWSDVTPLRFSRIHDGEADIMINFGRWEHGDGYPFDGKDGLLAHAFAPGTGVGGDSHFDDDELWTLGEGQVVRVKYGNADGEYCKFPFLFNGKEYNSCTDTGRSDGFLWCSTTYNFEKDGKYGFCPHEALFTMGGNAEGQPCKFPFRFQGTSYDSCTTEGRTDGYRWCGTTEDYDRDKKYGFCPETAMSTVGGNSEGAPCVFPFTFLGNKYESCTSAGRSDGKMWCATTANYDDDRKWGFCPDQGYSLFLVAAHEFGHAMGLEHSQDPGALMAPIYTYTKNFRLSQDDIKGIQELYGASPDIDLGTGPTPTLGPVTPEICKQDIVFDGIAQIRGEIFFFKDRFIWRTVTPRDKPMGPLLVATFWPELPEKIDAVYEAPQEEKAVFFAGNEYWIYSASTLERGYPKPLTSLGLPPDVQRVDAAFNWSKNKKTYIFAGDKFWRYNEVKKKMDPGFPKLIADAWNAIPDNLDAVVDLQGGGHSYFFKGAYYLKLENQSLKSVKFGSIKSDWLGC
Sequence of Stromelysin-1 (Homo sapiens) (P08254 100-477 limits assumed): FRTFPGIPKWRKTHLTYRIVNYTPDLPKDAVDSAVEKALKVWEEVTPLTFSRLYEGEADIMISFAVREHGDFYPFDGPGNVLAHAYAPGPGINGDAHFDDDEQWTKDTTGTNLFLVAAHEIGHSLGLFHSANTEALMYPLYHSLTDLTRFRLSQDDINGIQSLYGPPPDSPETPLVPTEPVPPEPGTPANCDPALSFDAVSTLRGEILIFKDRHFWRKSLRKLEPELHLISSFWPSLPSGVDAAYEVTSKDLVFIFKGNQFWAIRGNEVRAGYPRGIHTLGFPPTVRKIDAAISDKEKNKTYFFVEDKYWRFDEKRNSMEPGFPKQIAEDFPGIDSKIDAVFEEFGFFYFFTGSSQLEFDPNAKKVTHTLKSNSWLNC
Sequence of Stromelysin-2 (Homo sapiens) (P09238 99-476 limits assumed): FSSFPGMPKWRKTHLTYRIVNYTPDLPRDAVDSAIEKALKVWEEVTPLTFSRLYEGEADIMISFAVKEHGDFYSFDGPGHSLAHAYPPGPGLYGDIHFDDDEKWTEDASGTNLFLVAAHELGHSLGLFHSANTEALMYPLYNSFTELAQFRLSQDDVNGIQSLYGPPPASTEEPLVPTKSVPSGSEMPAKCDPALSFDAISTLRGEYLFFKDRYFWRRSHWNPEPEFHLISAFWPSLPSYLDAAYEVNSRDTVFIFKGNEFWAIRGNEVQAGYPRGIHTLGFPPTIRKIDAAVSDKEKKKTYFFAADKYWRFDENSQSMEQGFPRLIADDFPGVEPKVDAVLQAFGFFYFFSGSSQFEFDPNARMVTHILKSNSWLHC
Sequence of Matrix metalloproteinase-24 (Homo sapiens) (Q9Y5R2 whole entry): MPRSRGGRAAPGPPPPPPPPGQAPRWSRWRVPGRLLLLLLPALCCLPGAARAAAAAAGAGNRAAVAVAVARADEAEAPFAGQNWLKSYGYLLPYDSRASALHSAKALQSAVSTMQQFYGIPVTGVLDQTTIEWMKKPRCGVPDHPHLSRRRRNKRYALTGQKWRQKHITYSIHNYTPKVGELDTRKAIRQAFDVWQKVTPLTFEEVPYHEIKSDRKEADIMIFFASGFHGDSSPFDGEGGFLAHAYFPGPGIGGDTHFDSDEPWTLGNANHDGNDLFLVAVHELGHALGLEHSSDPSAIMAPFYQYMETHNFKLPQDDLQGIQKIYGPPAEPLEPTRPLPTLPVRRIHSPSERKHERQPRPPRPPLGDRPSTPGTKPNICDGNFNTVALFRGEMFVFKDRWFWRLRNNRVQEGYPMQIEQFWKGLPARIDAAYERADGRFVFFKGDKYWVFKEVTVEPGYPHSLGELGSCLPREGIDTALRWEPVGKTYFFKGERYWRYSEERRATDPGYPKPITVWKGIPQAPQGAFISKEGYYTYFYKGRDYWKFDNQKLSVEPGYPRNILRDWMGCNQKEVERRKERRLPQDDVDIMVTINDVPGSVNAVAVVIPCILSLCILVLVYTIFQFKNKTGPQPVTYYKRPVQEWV
Sequence of Matrix metalloproteinase-15 (Homo sapiens) (P51511 132-669 limits assumed): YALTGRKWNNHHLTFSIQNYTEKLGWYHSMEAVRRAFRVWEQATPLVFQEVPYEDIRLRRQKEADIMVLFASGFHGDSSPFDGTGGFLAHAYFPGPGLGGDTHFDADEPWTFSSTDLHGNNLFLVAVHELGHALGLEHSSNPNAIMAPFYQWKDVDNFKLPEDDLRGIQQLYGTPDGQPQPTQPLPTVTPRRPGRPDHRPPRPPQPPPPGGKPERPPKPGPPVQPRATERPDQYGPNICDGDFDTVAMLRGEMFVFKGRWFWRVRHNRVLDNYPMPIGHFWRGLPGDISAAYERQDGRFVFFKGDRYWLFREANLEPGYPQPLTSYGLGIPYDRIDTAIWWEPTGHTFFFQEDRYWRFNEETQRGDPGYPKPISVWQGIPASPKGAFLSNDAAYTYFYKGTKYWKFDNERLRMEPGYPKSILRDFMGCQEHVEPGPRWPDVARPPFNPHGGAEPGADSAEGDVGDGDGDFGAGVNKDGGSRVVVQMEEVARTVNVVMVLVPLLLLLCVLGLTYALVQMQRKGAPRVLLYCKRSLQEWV

Structure (SMILES) | Activity [1] | pIC50 (Collagenase 3 [2]) | Activity [3] | Activity [4] | Activity [5] | Activity [6] | Activity (Neutrophil collagenase [7]) | Activity [8] | Activity [9] | pIC50 (Collagenase 3 [10]) | Activity [11] | Activity [12] | pIC50 (Neutrophil collagenase [13]) | pIC50 [14] | Activity [15] | Activity [16] | Activity [17]
O=C(O)CCC(NS(=O)(=O)c1ccc(-c2ccccc2)cc1)C(=O)O (stereo unspecified) | Active | 6.55 | Active | Active | Active | Active | Active | Active | Active | 4.89 | Active | Active | 7.62 | 4.85 | Active |  | 
CCCCCCOc1ccc(C(CC(=O)O)C(N)=O)cc1 (stereo unspecified) |  | 5.89 |  | Active |  |  | Active | Active | Active | 4.57 |  |  | 6.17 | 6.80 | Active | Active | Active
